Reference: ChEMBL document CHEMBL3124927, “New C(4)- and C(1)-derivatives of furo[3,4-c]pyridine-3-ones and related compounds: evidence for site-specific inhibition of the constitutive proteasome and its immunoisoform” (Bioorg Med Chem Lett, 2014)
Active and inactive are the calls of the source. The calls are words filed in the database; no cut-off is given here.

Legend:
[1] = Inhibition of 20s constitutive proteasome beta 2 subunit trypsin-like activity in rabbit erythrocytes using Boc-LRR-AMC as substrate incubated for 15 mins prior to substrate addition measured after 45 mins by fluorescence assay; format: cell-based, Oryctolagus cuniculus
How it was run: (§1)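 Purified rabbit erythrocyte constitutive 20S fraction, 0.27 nM enzyme, pre-incubated 15 min with or without inhibitor, then Boc-LRR-AMC added. Buffer at pH 7.5. Fluorescence read-out. IC50 is from a plot of percent inhibition against inhibitor concentration, Hill-equation fit.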

[2] = Inhibition of 20s constitutive proteasome beta 1 subunit caspase-like activity in rabbit erythrocytes using Z-LLE-betaNA as substrate incubated for 15 mins prior to substrate addition measured after 45 mins by fluorescence assay; format: cell-based, Oryctolagus cuniculus
How it was run: (§2)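 Purified rabbit erythrocyte constitutive 20S fraction, 0.27 nM enzyme, pre-incubated 15 min with or without inhibitor before substrate addition. Buffer pH 7.5: 20 mM Tris, 1 mM DTT, 10% glycerol, 0.02% (w/v) SDS. Fluorescence read-out. IC50 is from a percent inhibition versus concentration plot, fitted with a Hill-type equation.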

[3] = organism: Oryctolagus cuniculus; assay: Inhibition of 20s constitutive proteasome beta 5 subunit chymotrypsin-like activity in rabbit erythrocytes using Suc-LLVY-AMC as substrate at 100 uM incubated for 15 mins prior to substrate addition measured after 45 mins by fluorescence assay relative to control; format: cell-based; how it was run: as §2
[4] = Inhibition of 20s constitutive proteasome beta 5 subunit chymotrypsin-like activity in rabbit erythrocytes using Suc-LLVY-AMC as substrate incubated for 15 mins prior to substrate addition measured after 45 mins by fluorescence assay; format: cell-based, Oryctolagus cuniculus; how it was run: as §2
[5] = target: T1, Calpain-1 catalytic subunit (Homo sapiens) (UniProt P07384); assay: Inhibition of human calpain-1 using Suc-LLVY-AMC as substrate by fluorescence assay
T1 sequence (whole entry): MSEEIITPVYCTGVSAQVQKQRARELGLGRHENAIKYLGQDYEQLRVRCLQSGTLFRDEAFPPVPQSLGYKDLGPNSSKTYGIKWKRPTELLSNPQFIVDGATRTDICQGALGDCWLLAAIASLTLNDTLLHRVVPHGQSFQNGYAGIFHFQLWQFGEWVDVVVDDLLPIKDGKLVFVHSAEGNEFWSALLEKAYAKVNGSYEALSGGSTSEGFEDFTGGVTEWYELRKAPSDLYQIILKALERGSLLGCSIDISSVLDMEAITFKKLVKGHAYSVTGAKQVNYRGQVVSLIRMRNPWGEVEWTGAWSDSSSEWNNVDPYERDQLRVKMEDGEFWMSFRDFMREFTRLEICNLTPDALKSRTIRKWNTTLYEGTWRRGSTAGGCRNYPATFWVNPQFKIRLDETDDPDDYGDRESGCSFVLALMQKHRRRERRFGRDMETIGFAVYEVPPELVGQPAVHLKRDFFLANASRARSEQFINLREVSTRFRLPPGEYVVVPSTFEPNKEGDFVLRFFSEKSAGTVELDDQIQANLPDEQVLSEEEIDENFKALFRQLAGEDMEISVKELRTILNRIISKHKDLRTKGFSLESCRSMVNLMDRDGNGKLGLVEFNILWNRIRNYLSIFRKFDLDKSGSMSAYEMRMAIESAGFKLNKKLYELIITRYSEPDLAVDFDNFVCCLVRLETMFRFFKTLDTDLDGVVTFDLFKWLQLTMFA
How it was run: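 Human calpain I fraction, Suc-LLVY-AMC substrate, at 25 °C in 50 mM Tris, 10 mM DTT with CaCl2, pH 7.2. Fluorescence read-out. IC50 is from percent inhibition versus inhibitor concentration.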

[6] = target: Cathepsin B (Homo sapiens) (UniProt P07858); assay: Inhibition of human cathepsin B using Z-RR-AMC as substrate by fluorescence assay
How it was run: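 Human cathepsin B fraction, Z-RR-AMC substrate, at 37 °C in 352 mM KH2PO4, 48 mM Na2HPO4, 1 mM EDTA, 1 mM DTT, pH 6. Fluorescence read-out. IC50 is from percent inhibition versus inhibitor concentration.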

[7] = organism: Oryctolagus cuniculus; assay: Inhibition of 20s constitutive proteasome beta 1 subunit caspase-like activity in rabbit erythrocytes using Z-LLE-betaNA as substrate at 100 uM incubated for 15 mins prior to substrate addition measured after 45 mins by fluorescence assay relative to control; format: cell-based; how it was run: as §2
[8] = organism: Oryctolagus cuniculus; assay: Inhibition of 20s constitutive proteasome beta 5 subunit chymotrypsin-like activity in rabbit erythrocytes using Suc-LLVY-AMC as substrate at 50 uM incubated for 15 mins prior to substrate addition measured after 45 mins by fluorescence assay relative to control; format: cell-based; how it was run: as §2
[9] = organism: Oryctolagus cuniculus; assay: Inhibition of 20s constitutive proteasome beta 1 subunit caspase-like activity in rabbit erythrocytes using Z-LLE-betaNA as substrate at 50 uM incubated for 15 mins prior to substrate addition measured after 45 mins by fluorescence assay relative to control; format: cell-based; how it was run: as §2
[10] = organism: Oryctolagus cuniculus; assay: Inhibition of 20s constitutive proteasome beta 2 subunit trypsin-like activity in rabbit erythrocytes using Boc-LRR-AMC as substrate at 100 uM incubated for 15 mins prior to substrate addition measured after 45 mins by fluorescence assay relative to control; format: cell-based; how it was run: as §1
[11] = organism: Oryctolagus cuniculus; assay: Inhibition of 20s constitutive proteasome beta 2 subunit trypsin-like activity in rabbit erythrocytes using Boc-LRR-AMC as substrate at 50 uM incubated for 15 mins prior to substrate addition measured after 45 mins by fluorescence assay relative to control; format: cell-based; how it was run: as §1
[12] = target: T2, Proteasome component C5 (Homo sapiens) (UniProt P20618); assay: Inhibition of 20s immunoproteasome beta 1 subunit caspase-like activity in human blood monocytes using Z-LLE-betaNA as substrate at 100 uM preincubated for 2 mins followed by substrate addition by fluorescence assay; format: cell-based
T2 sequence (whole entry): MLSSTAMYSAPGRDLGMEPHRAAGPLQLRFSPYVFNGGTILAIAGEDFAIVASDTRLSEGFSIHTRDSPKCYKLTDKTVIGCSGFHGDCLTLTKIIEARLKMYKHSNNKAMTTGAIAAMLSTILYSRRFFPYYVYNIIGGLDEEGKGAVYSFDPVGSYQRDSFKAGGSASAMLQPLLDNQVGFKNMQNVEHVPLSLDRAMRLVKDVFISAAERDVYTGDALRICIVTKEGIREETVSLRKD
How it was run: (§3)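 Purified immunoproteasome 20S fraction, run like the constitutive assay but with a 2-min pre-incubation with inhibitor before adding the respective substrate. Fluorescence read-out. IC50 is from percent inhibition versus concentration, fitted with a Hill-number equation.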

[13] = target: T3, Proteasome Macropain subunit MB1 (Homo sapiens) (UniProt P28074); assay: Inhibition of 20s immunoproteasome beta 5 subunit chymotrypsin-like activity in human blood monocytes using Suc-LLVY-AMC as substrate at 100 uM preincubated for 2 mins followed by substrate addition by fluorescence assay; format: cell-based; how it was run: as §3
T3 sequence (whole entry): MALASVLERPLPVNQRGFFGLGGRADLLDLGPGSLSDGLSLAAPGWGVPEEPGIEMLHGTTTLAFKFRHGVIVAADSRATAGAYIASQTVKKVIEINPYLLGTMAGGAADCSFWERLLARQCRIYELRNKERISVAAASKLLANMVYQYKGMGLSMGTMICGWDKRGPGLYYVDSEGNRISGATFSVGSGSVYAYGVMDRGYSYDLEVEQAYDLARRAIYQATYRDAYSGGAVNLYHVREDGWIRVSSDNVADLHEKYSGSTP

[14] = organism: Oryctolagus cuniculus; assay: Inhibition of 20s constitutive proteasome beta 1 subunit caspase-like activity in rabbit erythrocytes using Z-LLE-betaNA as substrate at 25 uM incubated for 15 mins prior to substrate addition measured after 45 mins by fluorescence assay relative to control; format: cell-based; how it was run: as §2
[15] = target: Proteasome Macropain subunit (Homo sapiens) (UniProt P49721); assay: Inhibition of 20s immunoproteasome beta 2 subunit trypsin-like activity in human blood monocytes using Boc-LRR-AMC as substrate at 100 to 2000 nM preincubated for 2 mins followed by substrate addition by fluorescence assay; format: cell-based; how it was run: as §3
Sequence of Proteasome Macropain subunit (Homo sapiens) (P49721 whole entry): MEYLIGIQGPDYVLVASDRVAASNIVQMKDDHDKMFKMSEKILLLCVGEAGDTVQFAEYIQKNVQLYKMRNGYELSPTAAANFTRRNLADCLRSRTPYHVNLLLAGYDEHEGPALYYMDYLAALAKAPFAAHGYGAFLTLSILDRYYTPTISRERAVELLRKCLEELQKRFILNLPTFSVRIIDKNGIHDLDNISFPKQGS

[16] = tested on: HeLa; assay: Cytotoxicity against human HeLa cells assessed as decrease cell attachment after 18 to 72 hrs by XTT assay; format: cell-based
How it was run: (§4)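 HeLa cells seeded and handled as for the in-cell proteasome assay, then exposed to inhibitor for 18 or 72 h. Viability read as XTT reduction to formazan by mitochondrial dehydrogenases: 3 h with 1 mg/mL XTT, absorbance at 485 nm.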

[17] = target: T3, Proteasome Macropain subunit MB1 (Homo sapiens); assay: Inhibition of 20s immunoproteasome beta 5 subunit chymotrypsin-like activity in human blood monocytes using Suc-LLVY-AMC as substrate at 100 to 2000 nM preincubated for 2 mins followed by substrate addition by fluorescence assay; format: cell-based; how it was run: as §3
[18] = tested on: mitochondrial dehydrogenase activity (cytotoxicity readout); assay: Cytotoxicity against human HeLa cells assessed as inhibition of mitochondrial dehydrogenase activity at 50 uM after 18 to 72 hrs by XTT assay relative to control; format: cell-based; conditions: read-out: INH; how it was run: as §4

SMILES	IC50 [1]	IC50 [2]	inhibition [5]	inhibition [6]	IC50 [4]	inhibition [3]	other results
C=C1c2c(ncn(C)c2=O)OC12CCCCC2	Not Active	Not Active	–	–	–	30%	–
CC1(C)OC(=O)c2c1ccnc2S	Not Active	–	inactive	inactive	–	–	IC50 ([4]; read-out: IC50): 79 µM; inhibition [7]: 48%
CCN(CC)CC(O)Cn1cnc2sc(-c3ccccc3)cc2c1=O (stereo unspecified)	–	–	–	–	–	–	IC50 ([1]; read-out: IC50): 19.4 µM; inhibition [8]: 36%; inhibition [9]: 25%
C=C1c2c(ncn(CC(O)CN3CCOCC3)c2=O)OC1(C)C (stereo unspecified)	Not Active	Not Active	–	–	–	33%	–
Cc1sc2ncn(CCCN3CCOCC3)c(=O)c2c1C	–	Not Active	–	–	Not Active	–	inhibition [10]: 53%
Cc1sc2ncn(CCc3ccccc3)c(=O)c2c1C	–	Not Active	–	–	Not Active	–	inhibition [10]: 42%
C=C1c2c(ncn(CCCn3ccnc3)c2=O)OC1(C)C	–	–	–	–	Not Active	–	IC50 ([2]; read-out: IC50): 47 µM; inhibition [10]: 56%
O=c1c2c(-c3ccc(Cl)cc3)csc2ncn1CCc1ccc(F)cc1	–	Not Active	–	–	Not Active	–	inhibition [11]: 56%
O=c1c2cc(-c3ccccc3)sc2ncn1CCc1ccc(Cl)cc1	–	–	–	–	–	–	inhibition [12]: inactive; IC50 ([1]; read-out: IC50): 9.9 µM; inhibition [13]: inactive
Cc1sc2ncn(CCCn3ccnc3)c(=O)c2c1C	–	Not Active	–	–	Not Active	–	inhibition [11]: 42%
CCC1(C)OC(=O)c2c1ccnc2N (stereo unspecified)	Not Active	–	inactive	inactive	–	21.5%	IC50 ([2]; read-out: IC50): 7 µM
C=C1c2c(ncn(CCCN3CCOCC3)c2=O)OC1(C)C	–	Not Active	–	–	Not Active	–	inhibition [10]: 48%
O=C1OC2(CCCCC2)c2ccnc(S)c21	Not Active	–	inactive	inactive	–	52%	inhibition [7]: 20%
CC1(C)OC(=O)c2c1ccnc2N1CCCCC1	Not Active	–	inactive	inactive	Not Active	–	inhibition [7]: 41.6%

Second part, led by results:

IC50 [1]	IC50 [2]	inhibition [5]	inhibition [6]	IC50 [4]	SMILES	inhibition [3]	other results
–	Not Active	inactive	inactive	–	Cc1ccc(OCC(O)CNc2nccc3c2C(=O)OC3(C)C)cc1 (stereo unspecified)	36.5%	IC50 ([1]; read-out: IC50): 60.8 µM
–	Not Active	inactive	inactive	–	CC1(C)OC(=O)c2c1ccnc2NCC(O)COc1ccc(Cl)cc1 (stereo unspecified)	63%	IC50 ([1]; read-out: IC50): 48.1 µM
–	–	inactive	inactive	Not Active	CC1(C)OC(=O)c2c1ccnc2N	–	IC50 ([2]; read-out: IC50): 7.9 µM; inhibition [10]: 35%
Not Active	Not Active	inactive	inactive	–	CC1(C)OC(=O)c2c1ccnc2NCC(O)COc1ccc(F)cc1 (stereo unspecified)	29%	–
Not Active	–	inactive	inactive	Not Active	CC1(C)OC(=O)c2c1ccnc2Nc1ccc(S(N)(=O)=O)cc1	–	inhibition [14]: inactive
–	–	inactive	inactive	–	CC1(C)OC(=O)c2c1ccnc2NCc1ccccc1	–	inhibition [15]: inactive; Activity [16]: Toxic; inhibition [17]: inactive; cytotoxicity at 50 µM [18]: 35%
Not Active	–	inactive	inactive	–	CC1(C)OC(=O)c2c1ccnc2Nc1ccc(Cl)cc1	24.5%	inhibition [7]: 41.5%
–	–	inactive	inactive	–	CC1(C)OC(=O)c2c1ccnc2NNC(N)=S	26%	inhibition [10]: 29%; inhibition [7]: 41%
